Experimental findings from ChEMBL document CHEMBL1126758, “Synthesis and structure-activity studies of a series of spirooxazolidine-2,4-diones: 4-oxa analogues of the muscarinic agonist 2-ethyl-8-methyl-2,8-diazaspiro[4.5]decane-1,3-dione” (J Med Chem, 1993) are described below.

What is called Ki is the equilibrium dissociation constant of an inhibitor or competing ligand from its target. Read a high Ki as a looser hold on the target. A word on the inhibition: it is the drop in the measured response relative to a control, in per cent. Low values mean a weak effect, high ones a strong effect.

Test [1] deals with T1, Muscarinic acetylcholine receptor M1 (Rattus norvegicus, UniProt P08482).
T1 sequence (P08482 whole entry): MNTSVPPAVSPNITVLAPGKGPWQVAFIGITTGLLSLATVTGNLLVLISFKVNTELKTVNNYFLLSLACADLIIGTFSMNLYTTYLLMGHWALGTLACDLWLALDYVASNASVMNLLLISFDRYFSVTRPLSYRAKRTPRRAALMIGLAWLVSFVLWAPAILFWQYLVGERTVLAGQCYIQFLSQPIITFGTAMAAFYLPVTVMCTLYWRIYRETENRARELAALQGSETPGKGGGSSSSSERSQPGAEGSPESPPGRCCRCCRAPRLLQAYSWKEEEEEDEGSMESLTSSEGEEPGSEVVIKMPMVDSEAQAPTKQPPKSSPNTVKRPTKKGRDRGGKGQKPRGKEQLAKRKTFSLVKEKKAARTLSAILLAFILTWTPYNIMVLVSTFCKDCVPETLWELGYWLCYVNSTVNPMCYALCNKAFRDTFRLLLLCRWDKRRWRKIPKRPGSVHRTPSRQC
Kind of test: Displacement of [3H]pirenzepine from rat cortex membrane expressing muscarinic M1 receptor. Summed up:
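M1 binding: male Wistar rat cerebral cortex membranes were resuspended in 8.3 mM Tris-HCl with 1.25 mM MnCl2, pH 7.4. Membranes (250 μg protein) were incubated with about 1.0 nM [3H]pirenzepine for 60 min at 25 °C. Atropine 10 μM defined nonspecific binding. Bound radioactivity was collected by filtration and counted by scintillation. IC50 came from logit-log analysis, converted by Cheng-Prusoff to Ki; single experiment in triplicate.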
In general terms: Loss of bound radioactivity is the signal in a displacement assay; it reports binding, not function.

Test [2] relates to Mus musculus. Nature of the test: Dose producing more than 30 mg of saliva as a total amount was determined in vivo in mice. Type of test: functional. Summed up: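 Male ICR mice were dosed sc, and saliva was collected at 15 and 45 min after dosing. ED30mg is the dose giving more than 30 mg total saliva. Dosing started at 30 mg/kg and fell stepwise by thirds. Each dose group had 3-6 mice.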

A short description of test [3]: Minimum dose required for subcutaneous administration to improve scopolamine-induced impairment of passive avoidance task in mouse(anti-amnesic effect).
The subject of test [4] is Mus musculus. Kind of test: Dose required to reduce the rectal temperature (hypothermia) by 2 degree Celsius was determined in vivo in mice. It counts as functional. Summed up:
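Rectal temperature of male ICR mice was taken with a thermoprobe before and 30 min after sc dosing. Dosing started at 30 mg/kg and fell by thirds until a drop over 2 °C no longer occurred, giving ED Δ2°C. Each dose group had 3-6 mice.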

The target in test [5] is T2, Muscarinic acetylcholine receptor M1 (Rattus norvegicus) (UniProt P08482).
T2 sequence (whole entry): T1 sequence (P08482 whole entry)
Nature of the test: Compound was tested for percent inhibition against displacement of [3H]pirenzepine from rat cortex membrane expressing muscarinic M1 receptor at 10^-6 M.

In test [6] the target is T3, Muscarinic acetylcholine receptor M2 (Rattus norvegicus, UniProt P10980).
T3 sequence (P10980 whole entry): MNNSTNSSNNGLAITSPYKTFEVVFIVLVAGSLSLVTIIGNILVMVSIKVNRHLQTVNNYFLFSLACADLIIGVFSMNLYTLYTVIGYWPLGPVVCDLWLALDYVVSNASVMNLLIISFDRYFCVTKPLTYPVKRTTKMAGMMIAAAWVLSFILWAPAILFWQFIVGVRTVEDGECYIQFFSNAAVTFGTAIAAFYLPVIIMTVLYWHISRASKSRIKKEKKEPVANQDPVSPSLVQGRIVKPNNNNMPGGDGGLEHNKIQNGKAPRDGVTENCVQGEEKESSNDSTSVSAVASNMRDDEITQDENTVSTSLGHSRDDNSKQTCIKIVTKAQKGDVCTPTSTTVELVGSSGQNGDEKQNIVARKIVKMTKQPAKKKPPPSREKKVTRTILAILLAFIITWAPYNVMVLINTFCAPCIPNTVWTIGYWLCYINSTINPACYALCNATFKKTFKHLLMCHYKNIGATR
Nature of the test: Compound tested in vitro for displacement of [3H]quinuclidinyl benzilate from rat cerebellum membrane expressing muscarinic M2 receptor. It counts as tissue-based. An outline of the steps:
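Male Wistar rat cerebellum homogenised in 0.32 M sucrose, spun at 900g then 11500g (4 °C), pellet washed in 5 mM Tris-HCl pH 7.4, stored -80 °C. Incubation in 50 mM Na+/K+ phosphate pH 7.4 with 0.06 nM [3H]QNB and 150 μg protein, 60 min at 25 °C. Nonspecific binding with 10 μM atropine. Filtration, scintillation counting. Triplicate, single experiment. Logit-log IC50 converted to Ki by Cheng-Prusoff.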

Test [7] concerns Mus musculus. Kind of test: Dose sc producing more than 30 mg of saliva as a total amount was determined in vivo in mice. Type of test: functional. Summed up: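 Male ICR mice given test compound subcutaneously. Saliva collected at 15 and 45 min after dosing. ED30mg is the dose giving more than 30 mg total saliva. Start at 30 mg/kg, then lower each dose to one-third of the previous until the criterion fails. 3-6 mice per dose group.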

Test [8] deals with Muscarinic acetylcholine receptors M1 & M2 (Rattus norvegicus). Kind of test: The ratio of Ki for M2 receptor to the Ki for M1 receptor was determined.
Test [9] has as its system Rattus norvegicus. Nature of the test: Increase in blood pressure of pithed rats after intravenous administration at 0.1 mg/kg. Type of test: functional. Summed up:
(§1)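 Male Wistar rats (ca. 200–300 g) were ether-anesthetized, tracheally catheterized, pithed with a steel rod and ventilated with room air. Drugs were given iv via the left femoral vein. Arterial pressure was recorded from the left common carotid artery, with body temperature held at 37 °C.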

The target of test [10] is T4, Muscarinic acetylcholine receptor M2 (Mus musculus) (UniProt Q9ERZ4).
T4 sequence (whole entry): T3 sequence (P10980 whole entry) with V270G, R316K, K321R, A331T, V336A
Nature of the test: In vivo muscarinic effect of […] hypothermia against central M2 receptor in mice at dose under 30 mg/kg sc (2 degree Celsius). It counts as functional, organism-based. Also on record: dose 30 mg/kg. Summed up:
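Male ICR mice given test compound subcutaneously. Rectal temperature taken by thermoprobe before dosing and 30 min after. ED for a 2 °C fall was found by starting at 30 mg/kg and lowering each dose to one-third of the previous until no drop over 2 °C was seen. 3-6 mice per dose group.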

Test [11] has as its system Rattus norvegicus. Nature of the test: Increase in blood pressure of pithed rats after intravenous administration at 3 mg/kg. It counts as functional. Summed up: as §1
Test [12] addresses T3, Muscarinic acetylcholine receptor M2. Kind of test: Tested against muscarinic M2 receptor by displacement of [3H]quinuclidinyl benzilate from rat cerebellum membrane. It counts as tissue-based. An outline of the steps:
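M2 binding: male Wistar rat cerebellum membranes (150 μg protein) were incubated with 0.06 nM [3H]QNB in 50 mM Na+/K+ phosphate, pH 7.4, for 60 min at 25 °C. Atropine 10 μM defined nonspecific binding. Bound radioactivity was collected by filtration and counted by scintillation. Ki came from logit-log IC50 with Cheng-Prusoff correction; single experiment in triplicate, with 95% confidence intervals.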

Residue numbers refer to the chain shown, from its start.

On to `CN1CCC2(CC1)OC(=S)N(c1ccccc1)C2=O`, for which the inhibition constant (Ki) in test [1] amounted to 4 µM.

As for `CCN1C(=O)OC2(CCNCC2)C1=O.Cl`, the ED30 with Mus musculus [2] is more than 30 mg/kg. This compound returned an MED in test [3] of 0.3 mg/kg. In addition, the ED delta in the test on Mus musculus [4] is more than 30 mg/kg. The same compound yielded a Ki in test [1] of 7.8 µM.

In turn, `COC(=O)CCCN1C(=O)OC2(CCN(C)CC2)C1=O` had an MED in test [3] of more than 30 mg/kg. This compound also returned a Ki in [1] of 6.4 µM.

In test [1], `CCN1C(=O)OC2(CCN(Cc3ccccc3)CC2)C1=O` yielded a Ki of more than 10 µM. Besides, the inhibition in test [5] came out at 2%.

`CN1CCC2(CC1)OC(=O)N(c1cccc(Cl)c1)C2=O` returned an MED in test [3] of 0.3 mg/kg. In test [1], this compound showed a Ki of 12 µM.

`CN1CCC2(CC1)OC(=O)NC2=O` displayed an MED in test [3] of more than 30 mg/kg. In [1], the Ki is more than 10 µM. This compound also displayed an inhibition in test [5] of 0%.

On to `CCN1C(=O)OC2(CCN(C)C2)C1=O` (configuration not stated), for which, in test [3], the MED is more than 30 mg/kg. In test [1], this compound yielded an inhibition constant Ki of more than 10 µM.

`CN1CCC2(CC1)OC(=O)N(C)C2=O` came in with an MED in test [3] of more than 30 mg/kg. Further, in test [1], the Ki was 16 µM.

In test [3], `C=CCN1C(=O)OC2(CCN(C)CC2)C1=O` showed an MED of more than 30 mg/kg. In test [1], the affinity corresponds to a Ki of 5.1 µM.

Regarding `Br.CCN1C(=O)CC2(CCN(C)CC2)C1=O`, the figures for the inhibition constant Ki in [6] and in test [1] were 0.97 µM and 0.46 µM, respectively. This compound came in with an MED in test [3] of 0.1 mg/kg. Also, in the test with Mus musculus [4], the ED delta was 1 mg/kg. Besides, the ED30 in the test on Mus musculus [7] amounted to 0.5 mg/kg. In addition, the M2/M1 Index in [8] was 2.1. In the test with Rattus norvegicus [9], this compound gave a BP of 12 mmHg.

As to `COC(=O)CN1C(=O)OC2(CCN(C)CC2)C1=O`, the inhibition constant (Ki) in test [1] is more than 10 µM. Moreover, the inhibition in test [5] is 40%.

`CCN1C(=O)OC2(CCN(CC#CCOC(=O)Nc3cccc(Cl)c3)CC2)C1=O` had an MED in [3] of more than 30 mg/kg. The Ki in test [1] was more than 10 µM. Further, the inhibition in test [5] turned out to be 0%.

`CCN1C(=O)OC2(CCCN(C)C2)C1=O` (configuration not stated) showed an MED in test [3] of more than 30 mg/kg. This compound had a Ki in test [1] of more than 10 µM.

As for `CCN1C(=O)OC2(CCN(CCCC(=O)OC)CC2)C1=O`, the MED in test [3] amounted to 30 mg/kg. The same compound displayed an inhibition constant Ki in [1] of more than 10 µM. Besides, the inhibition in [5] worked out at 0%.

On to `CCN1C(=O)C2(CCN(C)CC2)OC1=S`, for which the Ki in [6] is 4.3 µM; in [1] it was 0.89 µM. This compound also gave an ED30 in the test on Mus musculus [7] of 30 mg/kg. This compound also showed an ED delta in test [10] of 30 mg/kg.

With `CCN1C(=O)OC2(CCN(C)CC2)C1=O.Cl`, the BP in the test with Rattus norvegicus [11] came to 24 mmHg. In the test on Mus musculus [2], this compound gave an ED30 of 30 mg/kg. This compound also gave an MED in test [3] of 0.3 mg/kg. In the test on Mus musculus [4], the ED delta is more than 30 mg/kg. Also, the Ki in [1] was found to be 5 µM; in test [12], 7.8 µM. The M2/M1 Index in [8] was found to be 1.5.

In test [3], `CN1CCC2(CC1)OC(=O)N(CCN1CCOCC1)C2=O` registered an MED of more than 30 mg/kg. Further, in test [1], the Ki is more than 10 µM. In [5], the inhibition was 10%.

Turning to `CN1CCC2(CC1)OC(=O)N(CC(N)=O)C2=O`, in [3], the MED was more than 30 mg/kg. Also, in test [1], the inhibitory constant (Ki) is more than 10 µM. The same compound registered an inhibition in test [5] of 36%.

As to `CN1CCC2(CC1)OC(=S)N(C(C)(C)C)C2=O.Cl`, the Ki in [6] came to 2.1 µM; in [1], 0.21 µM. The compound also displayed an ED30 in the test on Mus musculus [7] of more than 30 mg/kg. In test [10], this compound registered an ED delta of 30 mg/kg.

As to `CN1CCC2(CC1)OC(=S)NC2=O`, the MED in test [3] worked out at 30 mg/kg. In addition, the inhibition constant Ki in test [1] was more than 10 µM. The compound further showed an inhibition in test [5] of 0%.

In test [1], `CN1CCC2(CC1)OC(=O)N(C(C)(C)C)C2=O` registered a Ki of 1.5 µM.
